From article PMC11904481 (ESMO Open, 2025)

System: patients with locally advanced unresectable or metastatic, relapsed and/or refractory nonhematological malignancies
Experiment: Phase I safety: adverse events
Assay type: in vivo, human
Procedure, shortened: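 Adverse events were graded by NCI CTCAE v4.03 across three i.v. schedules of the test compound (0.45-11.3 mg/kg; weekly per 28-day cycle, or days 1, 4, 8 ±11, 15 per 21-day cycle). Special-interest events covered retinal dysfunction symptoms and documented retinal disorders. Clustered signs were grouped as 'infusion reaction'. QTc was calculated with the Fridericia correction.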

[1] = schedules 1/2 cohort 1, 0.45 mg/kg
[2] = schedules 1/2 cohort 2, 0.9 mg/kg
[3] = schedules 1/2 cohort 3, 1.8 mg/kg
[4] = schedules 1/2 cohort 4, 3.6 mg/kg
[5] = schedules 1/2 cohort 5, 5.4 mg/kg
[6] = schedules 1/2 cohort 6, 4.8 mg/kg
[7] = schedules 1/2 cohort 7, 5.4 mg/kg
[8] = schedules 1/2 cohort 8, 7.2 mg/kg
[9] = schedules 1/2 cohort 9, 9.6 mg/kg

SMILES: O=C1Nc2cc3[nH]nc(-c4ccncc4)c3cc2CN1Cc1ccccc1 [KO-947]
- Total number of AESI [1]: 0 n
- Total number of treatment-related TEAEs [1]: 2 n
- Treatment-related TEAE: Blurred vision [1]: 0 n (%)
- Treatment-related TEAE: Dermatitis acneiform [1]: 0 n (%)
- Treatment-related TEAE: Fatigue [1]: 1 (100) n (%)
- Treatment-related TEAE: Headache [1]: 0 n (%)
- Treatment-related TEAE: Nausea [1]: 0 n (%)
- Treatment-related TEAE: QTc prolongation [1]: 0 n (%)
- Treatment-related TEAE: Subretinal fluid [1]: 0 n (%)
- Treatment-related TEAE: Vomiting [1]: 0 n (%)
- AESI: Blurred vision [2]: 0 n (%)
- AESI: Eye disorders [2]: 0 n (%)
- AESI: Macular edema [2]: 0 n (%)
- AESI: Retinal edema [2]: 0 n (%)
- AESI: Subretinal fluid [2]: 0 n (%)
- AESI: Vitreous floaters [2]: 0 n (%)
- Patients with ≥1 AESI [2]: 0 n (%)
- Patients with ≥1 treatment-related TEAE [2]: 0 n (%)
- Total number of AESI [2]: 0 n
- Total number of treatment-related TEAEs [2]: 0 n
- Treatment-related TEAE: Blurred vision [2]: 0 n (%)
- Treatment-related TEAE: Dermatitis acneiform [2]: 0 n (%)
- Treatment-related TEAE: Fatigue [2]: 0 n (%)
- Treatment-related TEAE: Headache [2]: 0 n (%)
- Treatment-related TEAE: Nausea [2]: 0 n (%)
- Treatment-related TEAE: QTc prolongation [2]: 0 n (%)
- Treatment-related TEAE: Subretinal fluid [2]: 0 n (%)
- Treatment-related TEAE: Vomiting [2]: 0 n (%)
- AESI: Blurred vision [3]: 0 n (%)
- AESI: Eye disorders [3]: 0 n (%)
- AESI: Macular edema [3]: 0 n (%)
- AESI: Retinal edema [3]: 0 n (%)
- AESI: Subretinal fluid [3]: 0 n (%)
- AESI: Vitreous floaters [3]: 0 n (%)
- Patients with ≥1 AESI [3]: 0 n (%)
- Patients with ≥1 treatment-related TEAE [3]: 1 (100) n (%)
- Total number of AESI [3]: 0 n
- Total number of treatment-related TEAEs [3]: 1 n
- Treatment-related TEAE: Blurred vision [3]: 0 n (%)
- Treatment-related TEAE: Dermatitis acneiform [3]: 0 n (%)
- Treatment-related TEAE: Fatigue [3]: 0 n (%)
- Treatment-related TEAE: Headache [3]: 0 n (%)
- Treatment-related TEAE: Nausea [3]: 0 n (%)
- Treatment-related TEAE: QTc prolongation [3]: 0 n (%)
- Treatment-related TEAE: Subretinal fluid [3]: 0 n (%)
- Treatment-related TEAE: Vomiting [3]: 0 n (%)
- AESI: Blurred vision [4]: 0 n (%)
- AESI: Eye disorders [4]: 0 n (%)
- AESI: Macular edema [4]: 0 n (%)
- AESI: Retinal edema [4]: 0 n (%)
- AESI: Subretinal fluid [4]: 0 n (%)
- AESI: Vitreous floaters [4]: 0 n (%)
- Patients with ≥1 AESI [4]: 0 n (%)
- Patients with ≥1 treatment-related TEAE [4]: 2 (67) n (%)
- Total number of AESI [4]: 0 n
- Total number of treatment-related TEAEs [4]: 7 n
- Treatment-related TEAE: Blurred vision [4]: 0 n (%)
- Treatment-related TEAE: Dermatitis acneiform [4]: 0 n (%)
- Treatment-related TEAE: Fatigue [4]: 0 n (%)
- Treatment-related TEAE: Headache [4]: 1 (33) n (%)
- Treatment-related TEAE: Nausea [4]: 1 (33) n (%)
- Treatment-related TEAE: QTc prolongation [4]: 0 n (%)
- Treatment-related TEAE: Subretinal fluid [4]: 0 n (%)
- Treatment-related TEAE: Vomiting [4]: 1 (33) n (%)
- AESI: Blurred vision [5]: 0 n (%)
- AESI: Eye disorders [5]: 0 n (%)
- AESI: Macular edema [5]: 0 n (%)
- AESI: Retinal edema [5]: 0 n (%)
- AESI: Subretinal fluid [5]: 0 n (%)
- AESI: Vitreous floaters [5]: 0 n (%)
- Patients with ≥1 AESI [5]: 0 n (%)
- Patients with ≥1 treatment-related TEAE [5]: 7 (100) n (%)
- Total number of AESI [5]: 0 n
- Total number of treatment-related TEAEs [5]: 60 n
- Treatment-related TEAE: Blurred vision [5]: 4 (57) n (%)
- Treatment-related TEAE: Dermatitis acneiform [5]: 0 n (%)
- Treatment-related TEAE: Fatigue [5]: 1 (14) n (%)
- Treatment-related TEAE: Headache [5]: 1 (14) n (%)
- Treatment-related TEAE: Nausea [5]: 1 (14) n (%)
- Treatment-related TEAE: QTc prolongation [5]: 1 (14) n (%)
- Treatment-related TEAE: Subretinal fluid [5]: 3 (43) n (%)
- Treatment-related TEAE: Vomiting [5]: 0 n (%)
- AESI: Blurred vision [6]: 0 n (%)
- AESI: Eye disorders [6]: 1 (25) n (%)
- AESI: Macular edema [6]: 0 n (%)
- AESI: Retinal edema [6]: 0 n (%)
- AESI: Subretinal fluid [6]: 1 (25) n (%)
- AESI: Vitreous floaters [6]: 0 n (%)
- Patients with ≥1 AESI [6]: 1 (25) n (%)
- Patients with ≥1 treatment-related TEAE [6]: 3 (75) n (%)
- Total number of AESI [6]: 3 n
- Total number of treatment-related TEAEs [6]: 25 n
- Treatment-related TEAE: Blurred vision [6]: 1 (25) n (%)
- Treatment-related TEAE: Dermatitis acneiform [6]: 1 (25) n (%)
- Treatment-related TEAE: Fatigue [6]: 0 n (%)
- Treatment-related TEAE: Headache [6]: 1 (25) n (%)
- Treatment-related TEAE: Nausea [6]: 1 (25) n (%)
- Treatment-related TEAE: QTc prolongation [6]: 0 n (%)
- Treatment-related TEAE: Subretinal fluid [6]: 1 (25) n (%)
- Treatment-related TEAE: Vomiting [6]: 0 n (%)
- AESI: Blurred vision [7]: 2 (67) n (%)
- AESI: Eye disorders [7]: 3 (10) n (%)
- AESI: Macular edema [7]: 0 n (%)
- AESI: Retinal edema [7]: 0 n (%)
- AESI: Subretinal fluid [7]: 2 (67) n (%)
- AESI: Vitreous floaters [7]: 1 (33) n (%)
- Patients with ≥1 AESI [7]: 3 (10) n (%)
- Patients with ≥1 treatment-related TEAE [7]: 3 (100) n (%)
- Total number of AESI [7]: 5 n
- Total number of treatment-related TEAEs [7]: 18 n
- Treatment-related TEAE: Blurred vision [7]: 2 (67) n (%)
- Treatment-related TEAE: Dermatitis acneiform [7]: 1 (33) n (%)
- Treatment-related TEAE: Fatigue [7]: 1 (33) n (%)
- Treatment-related TEAE: Headache [7]: 1 (33) n (%)
- Treatment-related TEAE: Nausea [7]: 2 (67) n (%)
- Treatment-related TEAE: QTc prolongation [7]: 0 n (%)
- Treatment-related TEAE: Subretinal fluid [7]: 2 (67) n (%)
- Treatment-related TEAE: Vomiting [7]: 1 (33) n (%)
- AESI: Blurred vision [8]: 2 (40) n (%)
- AESI: Eye disorders [8]: 5 (10) n (%)
- AESI: Macular edema [8]: 0 n (%)
- AESI: Retinal edema [8]: 1 (20) n (%)
- AESI: Subretinal fluid [8]: 2 (40) n (%)
- AESI: Vitreous floaters [8]: 0 n (%)
- Patients with ≥1 treatment-related TEAE [8]: 5 (100) n (%)
- Total number of AESI [8]: 5 n
- Total number of treatment-related TEAEs [8]: 14 n
- Treatment-related TEAE: Blurred vision [8]: 2 (40) n (%)
- Treatment-related TEAE: Dermatitis acneiform [8]: 2 (40) n (%)
- Treatment-related TEAE: Fatigue [8]: 0 n (%)
- Treatment-related TEAE: Headache [8]: 0 n (%)
- Treatment-related TEAE: Nausea [8]: 0 n (%)
- Treatment-related TEAE: QTc prolongation [8]: 0 n (%)
- Treatment-related TEAE: Subretinal fluid [8]: 2 (40) n (%)
- Treatment-related TEAE: Vomiting [8]: 1 (20) n (%)
- AESI: Blurred vision [9]: 8 (89) n (%)
- AESI: Eye disorders [9]: 8 (89) n (%)
- AESI: Macular edema [9]: 1 (11) n (%)
- AESI: Retinal edema [9]: 1 (11) n (%)
- AESI: Subretinal fluid [9]: 3 (33) n (%)
- AESI: Vitreous floaters [9]: 1 (11) n (%)
- Patients with ≥1 AESI [9]: 8 (89) n (%)
- Patients with ≥1 treatment-related TEAE [9]: 8 (89) n (%)
- Total number of AESI [9]: 16 n
- Total number of treatment-related TEAEs [9]: 39 n
- Treatment-related TEAE: Blurred vision [9]: 8 (89) n (%)
- Treatment-related TEAE: Dermatitis acneiform [9]: 1 (11) n (%)
- Treatment-related TEAE: Fatigue [9]: 1 (11) n (%)
- Treatment-related TEAE: Headache [9]: 0 n (%)
- Treatment-related TEAE: Nausea [9]: 1 (11) n (%)
- Treatment-related TEAE: QTc prolongation [9]: 4 (44) n (%)
- Treatment-related TEAE: Subretinal fluid [9]: 3 (33) n (%)
- Treatment-related TEAE: Vomiting [9]: 2 (22) n (%)
- AESI: Blurred vision (schedules 1/2 total N = 34): 12 (35) n (%)
- AESI: Eye disorders (schedules 1/2 total N = 34): 17 (50) n (%)
- AESI: Macular edema (schedules 1/2 total N = 34): 1 (3) n (%)
- AESI: Retinal edema (schedules 1/2 total N = 34): 2 (6) n (%)
- AESI: Subretinal fluid (schedules 1/2 total N = 34): 8 (24) n (%)
- AESI: Vitreous floaters (schedules 1/2 total N = 34): 2 (6) n (%)
- Patients with ≥1 AESI (schedules 1/2 total N = 34): 17 (50) n (%)
- Patients with ≥1 treatment-related TEAE (schedules 1/2 total N = 34): 30 (88) n (%)
- Total number of AESI (schedules 1/2 total N = 34): 29 n
- Total number of treatment-related TEAEs (schedules 1/2 total N = 34): 166 n
- Treatment-related TEAE: Blurred vision (schedules 1/2 total N = 34): 17 (50) n (%)
- Treatment-related TEAE: Dermatitis acneiform (schedules 1/2 total N = 34): 5 (15) n (%)
- Treatment-related TEAE: Fatigue (schedules 1/2 total N = 34): 4 (12) n (%)
- Treatment-related TEAE: Headache (schedules 1/2 total N = 34): 4 (12) n (%)
- Treatment-related TEAE: Nausea (schedules 1/2 total N = 34): 6 (18) n (%)
- Treatment-related TEAE: QTc prolongation (schedules 1/2 total N = 34): 5 (15) n (%)
- Treatment-related TEAE: Subretinal fluid (schedules 1/2 total N = 34): 11 (32) n (%)
- Treatment-related TEAE: Vomiting (schedules 1/2 total N = 34): 5 (15) n (%)
- grade ≥3 TEAE: QTc prolongation on ECG (schedules 1 and 2): 9%
- grade ≥3 TEAE: hypokalemia (schedules 1 and 2): 6%
- grade ≥3 TEAE: increased blood alkaline phosphatase (schedules 1 and 2): 6%
- grade ≥3 TEAE: increased gamma-glutamyl transferase (schedules 1 and 2): 15%
- grade ≥3 TEAE: lymphopenia (schedules 1 and 2): 6%
- grade ≥3 TEAE: rash (schedules 1 and 2): 6%
- patients discontinued owing to AEs (schedules 1 and 2): 3%
- patients with at least one AESI (schedules 1 and 2): 50%
- patients with grade ≥3 TEAEs (schedules 1 and 2): 50%
- treatment-related QTc prolongation (schedules 1 and 2): 15%
- treatment-related blurred vision (schedules 1 and 2): 50%
- treatment-related dermatitis acneiform (schedules 1 and 2): 15%
- treatment-related fatigue (schedules 1 and 2): 12%
- treatment-related headache (schedules 1 and 2): 12%
- treatment-related nausea (schedules 1 and 2): 18%
- treatment-related subretinal fluid (schedules 1 and 2): 32%
- treatment-related vomiting (schedules 1 and 2): 15%
